What was measured:
Influenza A virus [1] = assay: Antiviral activity against human influenza A virus A/WSN/33 (H1N1) in MDCK cells assessed as reduction of virus-induced cytopathic effect; type: functional, organism-based; settings: A/WSN/1933(H1N1)
Outline: (§1)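 MDCK cells (1.1 × 10^5 cells/mL in DMEM + 10% FBS) grown 24-30 h at 37 C to about 90% confluency. Virus (100 TCID50) premixed with serially diluted compound, adsorbed 1 h at 37 C. Overlay of serum-free DMEM with trypsin 2.5 μg/mL and 0.1% DMSO, then 72 h at 37 C. Formaldehyde fixation, crystal violet stain, A570. IC50 = 50% CPE reduction versus virus control. Triplicate, at least two runs.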

[2] = Cytotoxicity against MDCK cells after 72 hrs; type: cell-based, Canis lupus familiaris; settings: dog
Outline: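 Uninfected MDCK monolayers (seeded at 1.1 × 10^5 cells/mL, grown 24-30 h to about 90% confluency) exposed to graded compound concentrations for 72 h at 37 C. Read by formaldehyde fixation, 0.1% crystal violet staining and absorbance at 570 nm. CC50 = concentration reducing viability to 50% of control. Triplicate, repeated at least twice.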

Influenza B virus [3] = assay: Antiviral activity against human influenza B virus B/TW/70325/05 in MDCK cells assessed as reduction of virus-induced cytopathic; type: functional, organism-based; settings: B/TW/70325/05, MDCK; outline: as §1
Influenza A virus [4] = assay: Antiviral activity against human influenza A virus A/TW/141/04 (H1N1) in MDCK cells assessed as reduction of virus-induced cytopathic effect; type: functional, organism-based; outline: as §1
Influenza B virus [5] = assay: Antiviral activity against human influenza B virus B/TW/99/07 in MDCK cells assessed as reduction of virus-induced cytopathic; type: functional, organism-based; settings: B/TW/99/07, MDCK; outline: as §1
Influenza B virus [6] = assay: Antiviral activity against human influenza B virus B/TW/710/05 in MDCK cells assessed as reduction of virus-induced cytopathic; type: functional, organism-based; settings: B/TW/710/05, MDCK; outline: as §1
Influenza A virus [7] = assay: Antiviral activity against human influenza A virus A/TW/3446/04 (H3N2) in MDCK cells assessed as reduction of virus-induced cytopathic effect; type: functional, organism-based; outline: as §1

SMILES | IC50 (Influenza A virus [1]) | CC50 at 72 h [2] | other results
Cc1cc(=O)oc2c1ccc1oc(C(=O)c3ccccc3)c(-c3cccc(Br)c3)c12 | 80 nM | > 25000 nM | –
Cc1ccc(C(=O)c2oc3ccc4c(C)cc(=O)oc4c3c2-c2ccccc2)cc1 | 870 nM | > 25000 nM | –
Cc1cc(=O)oc2c1ccc1oc(C(=O)c3ccccc3)c(-c3ccc(Cl)cc3)c12 | 3920 nM | > 25000 nM | –
COc1ccccc1C(=O)c1oc2ccc3c(C)cc(=O)oc3c2c1-c1ccccc1 | 640 nM | > 25000 nM | –
Cc1cc(=O)oc2c1ccc1oc(C(=O)c3ccccc3)c(-c3cccs3)c12 | 150 nM | > 25000 nM | –
Cc1cc(=O)oc2c1ccc1oc(C(=O)c3ccccc3)c(-c3cccc(C#N)c3)c12 | 530 nM | > 25000 nM | –
COc1cccc(C(=O)c2oc3ccc4c(C)cc(=O)oc4c3c2-c2ccccc2)c1 | 110 nM | > 25000 nM | –
O=C(c1ccccc1)c1oc2ccc3c4c(c(=O)oc3c2c1-c1ccccc1)CCCC4 | > 25000 nM | > 25000 nM | –
Cc1cccc(C(=O)c2oc3ccc4c(C)cc(=O)oc4c3c2-c2ccccc2)c1 | 260 nM | > 25000 nM | –
O=C(c1ccccc1)c1oc2ccc3ccccc3c2c1-c1ccccc1 | > 25000 nM | > 25000 nM | –
Cc1cc(=O)oc2c1ccc1sc(C(=O)c3ccccc3)c(-c3ccccc3)c12 | 720 nM | > 25000 nM | –
Cc1cc(=O)oc2c1ccc1oc(C(=O)c3ccccc3)c(C)c12 | 4510 nM | > 25000 nM | –
COc1ccc(-c2c(C(=O)c3ccccc3)oc3ccc4c(C)cc(=O)oc4c23)cc1 | 10100 nM | > 25000 nM | –
Cc1cc(=O)oc2c1ccc1oc(C(=O)c3ccccc3)c(-c3cccc(Cl)c3)c12 | 1410 nM | > 25000 nM | –
Cc1cc(=O)oc2c1ccc1oc(C(=O)c3ccc(Cl)cc3)c(-c3ccccc3)c12 | 22300 nM | > 25000 nM | –
Cc1cc(=O)oc2c1ccc1oc(C(=O)c3cccc(O)c3)c(-c3ccccc3)c12 | 720 nM | > 25000 nM | –
Cc1cc(=O)oc2c1ccc1oc(C(=O)c3cccs3)c(-c3cccc(Br)c3)c12 | 60 nM | > 25000 nM | –
CC(=O)N[C@H]1[C@H]([C@H](O)[C@H](O)CO)OC(C(=O)O)=C[C@@H]1NC(=N)N [ZANAMIVIR] | 60 nM | – | IC50 (Influenza B virus [3]): 20 nM; IC50 (Influenza A virus [4]): 350 nM; IC50 (Influenza B virus [5]): 100 nM; IC50 (Influenza B virus [6]): 30 nM; IC50 (Influenza A virus [7]): 30 nM
CCCCCCCCCCc1c(C(=O)c2ccccc2)oc2ccc3c(C)cc(=O)oc3c12 | > 25000 nM | > 25000 nM | –
O=C(c1ccccc1)c1oc2ccccc2c1-c1ccccc1 | > 25000 nM | 5270 nM | –
Cc1cc(=O)oc2c1ccc1oc(C(=O)c3ccccc3)c(-c3ccccc3Br)c12 | 730 nM | > 25000 nM | –
Cc1cc(=O)oc2c1ccc1occ(-c3ccccc3)c12 | > 25000 nM | > 25000 nM | –

SMILES | IC50 (Influenza A virus [1]) | CC50 at 72 h [2] | other results
Cc1cccc(-c2c(C(=O)c3ccccc3)oc3ccc4c(C)cc(=O)oc4c23)c1 | 100 nM | > 25000 nM | –
Cc1cc2ccc3oc(C(=O)c4ccccc4)c(-c4ccccc4)c3c2oc1=O | 2790 nM | > 25000 nM | –
Cc1cc(=O)oc2c1ccc1oc(C(=O)c3cccc(Cl)c3)c(-c3ccccc3)c12 | 260 nM | > 25000 nM | –
CCc1cc(=O)oc2c1ccc1oc(C(=O)c3ccccc3)c(-c3ccccc3)c12 | 240 nM | > 25000 nM | –
O=C(c1ccccc1)c1oc2ccc3ccc(=O)oc3c2c1-c1ccccc1 | 17600 nM | > 25000 nM | –
Cc1cc(=O)oc2c1ccc1oc(C(=O)c3cccc([N+](=O)[O-])c3)c(-c3ccccc3)c12 | 1710 nM | > 25000 nM | –
Cc1cc(=O)oc2c1ccc1oc(C(=O)c3cccc(OCCN(C)C)c3)c(-c3ccccc3)c12 | 5280 nM | 17600 nM | –
Cc1cc(=O)oc2c1ccc1oc(C(=O)c3ccccc3)c(-c3ccc([N+](=O)[O-])cc3)c12 | 760 nM | > 25000 nM | –
Cc1cc(=O)oc2c1ccc1oc(C(O)c3ccccc3)c(-c3ccccc3)c12 (configuration not stated) | 320 nM | > 25000 nM | –
CCCCCOc1cccc(C(=O)c2oc3ccc4c(C)cc(=O)oc4c3c2-c2ccccc2)c1 | 140 nM | > 25000 nM | –
CCCOc1cccc(C(=O)c2oc3ccc4c(C)cc(=O)oc4c3c2-c2ccccc2)c1 | 150 nM | > 25000 nM | –
Cc1cc(=O)oc2c1ccc1oc(C(=O)c3ccccc3)c(-c3ccc4ccccc4c3)c12 | 1910 nM | > 25000 nM | –
CCCc1cc(=O)oc2c1ccc1oc(C(=O)c3ccccc3)c(-c3ccccc3)c12 | 470 nM | > 25000 nM | –
CC(=O)c1oc2ccc3c(C)cc(=O)oc3c2c1-c1ccccc1 | > 25000 nM | > 25000 nM | –
COc1ccc(C(=O)c2oc3ccc4c(C)cc(=O)oc4c3c2-c2ccccc2)cc1 | 1670 nM | > 25000 nM | –
Cc1c(C)c2ccc3oc(C(=O)c4ccccc4)c(-c4ccccc4)c3c2oc1=O | 290 nM | > 25000 nM | –
Cc1ccc(-c2c(C(=O)c3ccccc3)oc3ccc4c(C)cc(=O)oc4c23)cc1 | 820 nM | > 25000 nM | –
Cc1cc(=O)oc2c1ccc1oc(C(=O)c3ccc([N+](=O)[O-])cc3)c(-c3ccccc3)c12 | > 6250 nM | – | –
Cc1cc(=O)oc2c1ccc1oc(C(=O)c3ccccn3)c(-c3ccccc3)c12 | 610 nM | – | –
Cc1cc(=O)oc2c1ccc1oc(C(=O)c3ccccc3)c(-c3cccc4ccccc34)c12 | 880 nM | > 25000 nM | –
Cc1cc(=O)oc2c1ccc1oc(C(=O)c3ccccc3)c(-c3ccccc3)c12 | 140 nM | > 25000 nM | –
Cc1cc2oc(C(=O)c3ccccc3)c(-c3ccccc3)c2c2oc(=O)ccc12 | 7760 nM | > 25000 nM | –

SMILES | IC50 (Influenza A virus [1]) | CC50 at 72 h [2] | other results
C/C=C/C(=O)Oc1cccc2oc(C(=O)c3ccccc3)c(-c3ccccc3)c12 | 20800 nM | > 25000 nM | –
Cc1cc(=O)oc2c1ccc1oc(C(=O)c3cccc(F)c3)c(-c3ccccc3)c12 | 290 nM | > 25000 nM | –
Cc1cc(=O)oc2c1ccc1oc(C(=O)c3ccccc3)c(-c3ccco3)c12 | 650 nM | > 25000 nM | –
Cc1cc(=O)oc2c1ccc1oc(C(=O)c3ccccc3)cc12 | 2430 nM | > 25000 nM | –
CCCc1c(C(=O)c2ccccc2)oc2ccc3c(C)cc(=O)oc3c12 | 290 nM | > 25000 nM | –
CCCCOc1cccc(C(=O)c2oc3ccc4c(C)cc(=O)oc4c3c2-c2ccccc2)c1 | 80 nM | > 25000 nM | –
Cc1cc(=O)oc2c1ccc1oc(Cc3ccccc3)c(-c3ccccc3)c12 | 630 nM | > 25000 nM | –
Cc1cc(=O)oc2c1ccc1oc(C(=O)c3ccccc3)c(-c3cccc([N+](=O)[O-])c3)c12 | 250 nM | > 25000 nM | –
Cc1ccccc1C(=O)c1oc2ccc3c(C)cc(=O)oc3c2c1-c1ccccc1 | 6620 nM | > 25000 nM | –
CCOc1cccc(C(=O)c2oc3ccc4c(C)cc(=O)oc4c3c2-c2ccccc2)c1 | 120 nM | > 25000 nM | –
Cc1cc(=O)oc2c1ccc1oc(C(=O)c3ccccc3)c(-c3ccc(Br)cc3)c12 | 460 nM | > 25000 nM | –
Cc1cc(=O)oc2c1ccc1oc(C(=O)c3ccco3)c(-c3ccccc3)c12 | 410 nM | > 25000 nM | –
Cc1cc(=O)oc2c1ccc1oc(C(=O)c3ccccc3)c(-c3cc(Br)cc(Br)c3)c12 | 100 nM | > 25000 nM | –
COc1cccc(C(=O)c2oc3ccc4c(C)cc(=O)oc4c3c2-c2cccc(Br)c2)c1 | 90 nM | > 25000 nM | –
Cc1cc(=O)oc2c1ccc1oc(-c3ccccc3)c(-c3ccccc3)c12 | > 25000 nM | > 25000 nM | –
Cc1cc(=O)oc2c1ccc1oc(C(=O)c3cccc(OCCCO)c3)c(-c3ccccc3)c12 | 2650 nM | > 25000 nM | –
O=C(c1ccccc1)c1oc2ccc3c(-c4ccccc4)cc(=O)oc3c2c1-c1ccccc1 | > 25000 nM | > 25000 nM | –
CCCCCCCCOc1cccc(C(=O)c2oc3ccc4c(C)cc(=O)oc4c3c2-c2ccccc2)c1 | 7970 nM | > 25000 nM | –
Cc1cc(=O)oc2c1ccc1oc(C(=O)c3cccc(OCCO)c3)c(-c3ccccc3)c12 | 6090 nM | > 25000 nM | –
Cc1cc(=O)oc2c1ccc1oc(C(=O)c3ccsc3)c(-c3ccccc3)c12 | 150 nM | > 25000 nM | –
CCCCCCc1c(C(=O)c2ccccc2)oc2ccc3c(C)cc(=O)oc3c12 | 650 nM | > 25000 nM | –

From ChEMBL document CHEMBL1156875, “Anti-influenza drug discovery: structure-activity relationship and mechanistic insight into novel angelicin derivatives” (J Med Chem, 2010)
